In data set [1] the target is double phospho-peptide containing pT202pY204 derived from the ERK activation loop.
Data set [2] shares this target. This is another data set of the same source.
Data set [3] concerns the target double-phosphorylated ERK2-pT202pY204 protein (UniProt P28482).
For data set [4] the target is unchanged. This is another data set of the same source.
For data set [5], the system named is ERK2-pT202pY204. As to the kind of experiment: Enzyme-coupled. It is filed as biochemical. To be noted: for decrease of kcat/Km (activity) toward phospho-ERK protein: STEP variant compared to wild-type STEP; for effect of mutation on activity toward phospho-ERK protein (in words): compared to the respective wild-type phosphatase. Put shortly:
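Phospho-ERK2 protein was prepared using ERK2 and MEK1 expression plasmids. Initial rates were fitted to Michaelis-Menten for Km and kcat. At substrate << Km, kcat/Km came from first-order progress-curve fitting. Values are mean ± standard error.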

In data set [6] the test system is ERK pT202pY204 phospho-peptide. It is filed as biochemical. To be noted: for effect of mutation on activity toward phospho-ERK peptide (in words) / effect of mutation on Km for the phospho-ERK-peptide (in words): compared to wild-type STEP; for decrease of activity toward phospho-ERK peptide: STEP mutant compared to wild-type STEP, 37°C, pH 6.0. Put shortly:
(§1)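 Synthetic, HPLC-purified Tyr(P)-containing peptides were dephosphorylated at 37°C in 50 mM succinic buffer (pH 6.0), 1 mM EDTA and 2 mM DTT, ionic strength 0.15 M (NaCl). Released phosphate was measured with BIOMOL Green at 620 nm. Hydrolysis was also followed continuously by tyrosine fluorescence (excitation 280 nm, emission 305 nm). Michaelis-Menten fits gave kinetic parameters (mean ± standard error).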

Data set [7] in a line: Activity of STEP variants toward pNPP. It is filed as biochemical. To be noted: for effect of mutation on activity toward pNPP (in words): compared to wild-type STEP, 37°C, pH 6.0. Put shortly:
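Phosphatase variants hydrolysed pNPP at 37°C in 50 mM succinic buffer (pH 6.0) with 1 mM EDTA, 2 mM DTT and ionic strength adjusted to 0.15 M with NaCl. Reactions were stopped with 1 M NaOH and read at 405 nm. Kinetic parameters came from Michaelis-Menten fits, reported as mean ± standard error.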

Data set [8] has as its system p38-derived phospho-peptide. As to the kind of experiment: Activity of STEP variants toward the p38-derived phospho-peptide. It is filed as biochemical. To be noted: STEP mutant compared to wild-type STEP. Put shortly: as §1

Substitutions are numbered along the chain they refer to. In names and notes the source's numbering stands.

In data set [1], “STEP F311A (from UniProt P54829 1-565) (enzyme)” returned an activity toward the ERK phospho-peptide, decrease against wild-type STEP of 2 fold. “STEP K463Q (from UniProt P54829 1-565) (enzyme)”: in data set [2], the activity toward the phospho-ERK peptide, decrease against wild-type STEP was over 4 fold. This molecule also registered an activity toward the phospho-ERK protein, decrease against wild-type STEP in data set [3] of over 4 fold.

“HePTP S23E (from UniProt P35236 1-360) (enzyme)”: the activity toward phospho-ERK, decrease against wild-type HePTP in data set [4] came out at 3 fold.

B1: STEP: purified striatal-enriched protein tyrosine phosphatase (human PTPN5), wild type (protein, UniProt P54829 1-565, looked up)
Tyrosine-protein phosphatase …: MNYEGARSERENHAADDSEGGALDMCCSERLPGLPQPIVMEALDEAEGLQDSQREMPPPPPPSPPSDPAQKPPPRGAGSHSLTVRSSLCLFAASQFLLACGVLWFSGYGHIWSQNATNLVSSLLTLLKQLEPTAWLDSGTWGVPSLLLVFLSVGLVLVTTLVWHLLRTPPEPPTPLPPEDRRQSVSRQPSFTYSEWMEEKIEDDFLDLDPVPETPVFDCVMDIKPEADPTSLTVKSMGLQERRGSNVSLTLDMCTPGCNEEGFGYLMSPREESAREYLLSASRVLQAEELHEKALDPFLLQAEFFEIPMNFVDPKEYDIPGLVRKNRYKTILPNPHSRVCLTSPDPDDPLSSYINANYIRGYGGEEKVYIATQGPIVSTVADFWRMVWQEHTPIIVMITNIEEMNEKCTEYWPEEQVAYDGVEITVQKVIHTEDYRLRLISLKSGTEERGLKHYWFTSWPDQKTPDRAPPLLHLVREVEEAAQQEGPHCAPIIVHCSAGIGRTGCFIATSICCQQLRQEGVVDILKTTCQLRQDRGGMIQTCEQYQFVHHVMSLYEKQLSHQSPE
Turning to B1, the “kcat of ERK-pT202pY204 dephosphorylation” value in data set [5] (pH 7.0, 25°C, initial rates fitted to Michaelis-Menten, OD360) came to 0.78 s^−1.

B2: T330A: STEP pY-binding loop mutant T330A (protein, UniProt P54829 1-565, looked up, variant T330A)
Tyrosine-protein phosphatase …: B1 Tyrosine-protein phosphatase … with T330A
For the molecule B2, in data set [6], the “effect of mutation on activity toward phospho-ERK peptide (in words)” value was “did not affect”. For the same molecule, in data set [7], the “effect of mutation on activity toward pNPP (in words)” value is recorded as “did not affect”.

B3: STEP (R242 and R243): STEP with combined mutation of R242 and R243 to alanine (protein, UniProt P54829 1-565, looked up, variant R242A R243A)
Tyrosine-protein phosphatase …: B1 Tyrosine-protein phosphatase … with R242A, R243A
For B3, in data set [5] (compared to single R-to-A mutations of STEP), the “effect of combined R-to-A mutation on ERK dephosphorylation (in words)” value is listed as “did not promote a further decrease”.

B4: R242A: STEP KIM mutant R242A (protein, UniProt P54829 1-565, looked up, variant R242A)
Tyrosine-protein phosphatase …: B1 Tyrosine-protein phosphatase … with R242A
Take B4: the “decrease of kcat/Km (activity) toward phospho-ERK protein” value (“decrease of kcat/Km” for short) in data set [5] (pH 7.0, 25°C) came out at 4 fold.

B5: L251A: STEP KIM mutant L251A (protein, UniProt P54829 1-565, looked up, variant L251A)
Tyrosine-protein phosphatase …: B1 Tyrosine-protein phosphatase … with L251A
For the molecule B5, the “decrease of kcat/Km” value in data set [5] (pH 7.0, 25°C) is on record as 7 fold.

B6: K463Q: STEP WPD-loop mutant K463Q (protein, UniProt P54829 1-565, looked up, variant K463Q)
Tyrosine-protein phosphatase …: B1 Tyrosine-protein phosphatase … with K463Q
For the molecule B6, the “decrease of kcat/Km” value in data set [5] (pH 7.0, 25°C) is reported as “more than 4 fold”. In addition, the “decrease of activity toward phospho-ERK peptide” value in data set [6] is on record as “more than 4 fold”.

B7: Q462H: STEP WPD-loop mutant Q462H (protein, UniProt P54829 1-565, looked up, variant Q462H)
Tyrosine-protein phosphatase …: B1 Tyrosine-protein phosphatase … with Q462H
For B7, in data set [5], the “effect of mutation on activity toward phospho-ERK protein (in words)” value is “increase”. For the same molecule, in data set [6], the “effect of mutation on Km for the phospho-ERK-peptide (in words)” value is on record as “significantly lower”.

B8: T541A: STEP Q-loop mutant T541A (protein, UniProt P54829 1-565, looked up, variant T541A)
Tyrosine-protein phosphatase …: B1 Tyrosine-protein phosphatase … with T541A
As for B8, in data set [5] (pH 7.0, 25°C), the “decrease of kcat/Km” value amounted to 2 fold. In addition, the “decrease of activity toward phospho-ERK peptide” value in data set [6] was 2 fold. Besides, the “decrease of activity toward phospho-p38 peptide” value in data set [8] (stated as 'all substrates') came out at 2 fold. Besides, the “decrease of activity toward pNPP” value in data set [7] (STEP mutant compared to wild-type STEP, stated as 'all substrates') stood at 2 fold.

B9: T330D: STEP pY-binding loop mutant T330D (protein, UniProt P54829 1-565, looked up, variant T330D)
Tyrosine-protein phosphatase …: B1 Tyrosine-protein phosphatase … with T330D
With B9, the “increase of kcat/Km toward phospho-ERK protein” value in data set [5] (STEP mutant compared to wild-type STEP) is reported as 1.3 fold. In data set [8], the “increase of activity toward p38-derived phospho-peptide” value is on record as 2–3 fold. Moreover, in data set [7], the “effect of mutation on activity toward pNPP (in words)” value is on record as “did not affect”.

B10: S245E: S245E STEP phosphorylation mimic mutation (protein, UniProt P54829 1-565, looked up, variant S245E)
Tyrosine-protein phosphatase …: B1 Tyrosine-protein phosphatase … with S245E
As to B10, the “decrease of kcat/Km” value in data set [5] (pH 7.0, 25°C) was found to be 50 fold. In addition, in data set [6], the “effect of mutation on activity toward phospho-ERK peptide (in words)” value is “did not affect”. Further, in data set [7], the “effect of mutation on activity toward pNPP (in words)” value is reported as “did not affect”.

B11: L249A: STEP KIM mutant L249A (protein, UniProt P54829 1-565, looked up, variant L249A)
Tyrosine-protein phosphatase …: B1 Tyrosine-protein phosphatase … with L249A
Turning to B11, the “decrease of kcat/Km” value in data set [5] (pH 7.0, 25°C) was 2.5 fold.

B12: K329A: STEP pY-binding loop mutant K329A (protein, UniProt P54829 1-565, looked up, variant K329A)
Tyrosine-protein phosphatase …: B1 Tyrosine-protein phosphatase … with K329A
Regarding B12, the “effect of mutation on activity toward phospho-ERK protein (in words)” value in data set [5] is listed as “did not affect”. In data set [6], the “effect of mutation on activity toward phospho-ERK peptide (in words)” value is “weakly”. Further, the “effect of mutation on activity toward pNPP (in words)” value in data set [7] was “weakly”.

B13: E543: STEP Q-loop mutant, conserved E543 mutated to arginine (protein, UniProt P54829 1-565, looked up, variant E543R)
Tyrosine-protein phosphatase …: B1 Tyrosine-protein phosphatase … with E543R
For B13, in data set [5], the “effect of mutation on activity toward phospho-ERK protein (in words)” value is “no effect”.

B14: F311A: STEP second-site loop mutant F311A (protein, UniProt P54829 1-565, looked up, variant F311A)
Tyrosine-protein phosphatase …: B1 Tyrosine-protein phosphatase … with F311A
As for B14, the “decrease of kcat/Km” value in data set [5] (pH 7.0, 25°C) worked out at 2 fold. In addition, in data set [6], the “decrease of activity toward phospho-ERK peptide” value is 2 fold. Besides, the “effect of mutation on activity toward pNPP (in words)” value in data set [7] was “did not affect”.

B15: R243A: STEP KIM mutant R243A (protein, UniProt P54829 1-565, looked up, variant R243A)
Tyrosine-protein phosphatase …: B1 Tyrosine-protein phosphatase … with R243A
Consider B15, for which the “decrease of kcat/Km” value in data set [5] (pH 7.0, 25°C) is recorded as 6 fold.

B16: Q462F: STEP WPD-loop mutant Q462F (protein, UniProt P54829 1-565, looked up, variant Q462F)
Tyrosine-protein phosphatase …: B1 Tyrosine-protein phosphatase … with Q462F
For the molecule B16, in data set [5], the “effect of mutation on activity toward phospho-ERK protein (in words)” value is “increase”. Besides, the “effect of mutation on Km for the phospho-ERK-peptide (in words)” value in data set [6] is recorded as “significantly lower”.

For the origin of these results see article PMC3947313 (Journal of neurochemistry, 2013).
